The text below walks through data of ChEMBL document CHEMBL1671632, “Genetic basis of multidrug resistance in Acinetobacter baumannii clinical isolates at a tertiary medical center in Pennsylvania” (2008).

In assay [1] the test system is Acinetobacter baumannii. Kind of assay: Antimicrobial activity against multidrug-resistant Acinetobacter baumannii assessed as resistant isolates by disk diffusion method. It is filed as functional. In outline: (§1)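 Standard disk diffusion was done on Mueller-Hinton agar with ampicillin-sulbactam, ceftazidime, cefepime, meropenem, tobramycin, gentamicin, ciprofloxacin and tetracycline. Isolates were called susceptible or resistant using CLSI breakpoints.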
A general note: A growth-free zone around the sample is the usual read-out of agar diffusion tests.

Assay [2] concerns Acinetobacter baumannii. Kind of assay: Antimicrobial activity against multidrug-resistant Acinetobacter baumannii expressing armA gene by Etest method. It is filed as functional.
The subject of assay [3] is Acinetobacter baumannii. Kind of assay: Antimicrobial activity against multidrug-resistant Acinetobacter baumannii by Etest method. It is filed as functional.
In assay [4] the test system is Acinetobacter baumannii. Kind of assay: Antimicrobial activity against multidrug-resistant Acinetobacter baumannii expressing aac(6')-1b gene by Etest method. In kind it is functional.
Assay [5] concerns Acinetobacter baumannii. Kind of assay: Antimicrobial activity against multidrug-resistant Acinetobacter baumannii expressing aph(3')-Vla gene by Etest method. In kind it is functional.
Assay [6] relates to Acinetobacter baumannii. Kind of assay: Antimicrobial activity against multidrug-resistant Acinetobacter baumannii assessed as resistant isolates by disk diffusion method in presence of beta-lactamase inhibitor Sulbactam. It is filed as functional. In outline: as §1
Assay [7] concerns Acinetobacter baumannii. Kind of assay: Antimicrobial activity against multidrug-resistant Acinetobacter baumannii expressing armA and bla oxa-23 gene assessed as resistant isolates by disk diffusion method. In kind it is functional. In outline: as §1
The subject of assay [8] is Acinetobacter baumannii. Kind of assay: Antimicrobial activity against Acinetobacter baumannii AB017 transformant harboring bla-OXA-23 gene by Etest method. In kind it is functional.
The test system of assay [9] is Acinetobacter baumannii. Kind of assay: Antimicrobial activity against Acinetobacter baumannii HE130 lacking bla-OXA-23 gene by Etest method.
Assay [10] concerns Acinetobacter baumannii. Kind of assay: Antimicrobial activity against Acinetobacter baumannii AB026 transformant harboring bla-OXA-23 gene by Etest method. It is filed as functional.

The MIC is the lowest concentration found to suppress growth. Higher therefore signals a less susceptible organism.

Values after ≈ are worked out from the molar mass of the structure shown.

As to `NCC[C@H](O)C(=O)N[C@@H]1C[C@H](N)[C@@H](O[C@H]2O[C@H](CN)[C@@H](O)[C@H](O)[C@H]2O)[C@H](O)[C@H]1O[C@H]1O[C@H](CO)[C@@H](O)[C@H](N)[C@H]1O` [AMIKACIN], the Activity with Acinetobacter baumannii [1] is given as 36.7%. Further, the MIC was greater than 256 µg/mL against Acinetobacter baumannii [2], 128 µg/mL (≈ 219 µM) against Acinetobacter baumannii [3], 2 µg/mL (≈ 3.42 µM) with Acinetobacter baumannii [4] and 12 µg/mL (≈ 20.5 µM) in the assay on Acinetobacter baumannii [5].

For `CC1(C)S[C@@H]2[C@H](NC(=O)[C@H](N)c3ccccc3)C(=O)N2[C@H]1C(=O)O` [AMPICILLIN], the Activity in the assay with Acinetobacter baumannii [6] is 40.8%.

With `CO/N=C(\C(=O)N[C@@H]1C(=O)N2C(C(=O)[O-])=C(C[N+]3(C)CCCC3)CS[C@H]12)c1csc(N)n1` [CEFEPIME], the Activity in the assay with Acinetobacter baumannii [1] amounted to 79.6%.

For `CC(C)(O/N=C(\C(=O)N[C@@H]1C(=O)N2C(C(=O)[O-])=C(C[n+]3ccccc3)CS[C@H]12)c1csc(N)n1)C(=O)O` [CEFTAZIDIME], the Activity in the assay with Acinetobacter baumannii [1] was 87.8%.

Consider `O=C(O)c1cn(C2CC2)c2cc(N3CCNCC3)c(F)cc2c1=O` [CIPROFLOXACIN], for which the Activity in the assay on Acinetobacter baumannii [1] turned out to be 95.9%.

Take `C[C@@H](O)[C@H]1C(=O)N2C(C(=O)O)=C(SCCNC=N)C[C@H]12` [IMIPENEM ANHYDROUS]: the Activity with Acinetobacter baumannii [7] was 18.4%. Further, the MIC came out at 4 µg/mL (≈ 13.4 µM) in the assay with Acinetobacter baumannii [8] and 0.5 µg/mL (≈ 1.67 µM) with Acinetobacter baumannii [9].

For the compound `C[C@@H](O)[C@H]1C(=O)N2C(C(=O)O)=C(S[C@@H]3CN[C@H](C(=O)N(C)C)C3)[C@H](C)[C@H]12` [MEROPENEM], the Activity with Acinetobacter baumannii [1] was determined as 22.4%. The MIC with Acinetobacter baumannii [10] was 6 µg/mL (≈ 15.6 µM); against Acinetobacter baumannii [9], 0.125 µg/mL (≈ 0.326 µM).

`CN(C)[C@@H]1C(O)=C(C(N)=O)C(=O)[C@@]2(O)C(O)=C3C(=O)c4c(O)cccc4[C@@](C)(O)[C@H]3C[C@@H]12` [TETRACYCLINE]: the Activity in the assay with Acinetobacter baumannii [1] was 79.6%.

`NC[C@H]1O[C@H](O[C@H]2[C@H](O)[C@@H](O[C@H]3O[C@H](CO)[C@@H](O)[C@H](N)[C@H]3O)[C@H](N)C[C@@H]2N)[C@H](N)C[C@@H]1O` [TOBRAMYCIN]: the Activity in the assay with Acinetobacter baumannii [1] stood at 61.2%.

On to GENTAMICIN, for which the Percent resistant isolates in the assay on Acinetobacter baumannii [1] stood at 77.6%.
